For 14 compounds, Ki results are on record in ChEMBL document CHEMBL1135661, “Design of noncovalent inhibitors of human cathepsin L. From the 96-residue proregion to optimized tripeptides” (J Med Chem, 2002).

SMILES strings stand for the structures. Peptide text beside a SMILES is read from it. * marks the point of attachment. Phenylacetyl(4-Ph) = O=C(Cc1ccc(-c2ccccc2)cc1)*

One test concerns the target Procathepsin L (Homo sapiens, UniProt P07711). Kind of test: Inhibitory activity against human Cathepsin L.
In another test the target is T1, Cathepsin K (Homo sapiens, UniProt P43235).
T1 sequence (P43235 whole entry): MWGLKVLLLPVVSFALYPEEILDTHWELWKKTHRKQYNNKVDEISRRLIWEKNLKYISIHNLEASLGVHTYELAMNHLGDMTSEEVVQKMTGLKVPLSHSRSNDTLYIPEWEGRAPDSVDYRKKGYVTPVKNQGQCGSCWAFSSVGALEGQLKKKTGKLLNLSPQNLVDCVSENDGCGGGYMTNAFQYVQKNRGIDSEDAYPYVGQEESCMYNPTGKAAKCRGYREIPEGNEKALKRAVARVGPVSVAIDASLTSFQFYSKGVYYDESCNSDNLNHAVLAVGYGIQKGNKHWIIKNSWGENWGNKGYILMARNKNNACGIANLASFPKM
Kind of test: Specificity of Cathepsin K inhibition by the compound. The essentials:
(§1)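 Recombinant human cathepsins B and K were expressed in Pichia pastoris and stored inhibited with MMTS or HgCl2 (B at 4 °C, K at −80 °C). Both were reactivated with 2 mM DTT and E-64 titrated. Cbz-Phe-Arg-MCA was kept well below KM, at 25 °C, pH 6.0 (50 mM phosphate, 5 mM EDTA, 0.2 M NaCl, 3% DMSO). Read-out was fluorescence at 380/440 nm. Ki came from 1/vs vs [I] plots or slow-binding analysis.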

Another test concerns the target Cathepsin B (Homo sapiens, UniProt P07858). The test can be described thus: Specificity of Cathepsin B inhibition by the compound. The procedure, abridged:
as §1

Procathepsin L, sequence (P07711 whole entry): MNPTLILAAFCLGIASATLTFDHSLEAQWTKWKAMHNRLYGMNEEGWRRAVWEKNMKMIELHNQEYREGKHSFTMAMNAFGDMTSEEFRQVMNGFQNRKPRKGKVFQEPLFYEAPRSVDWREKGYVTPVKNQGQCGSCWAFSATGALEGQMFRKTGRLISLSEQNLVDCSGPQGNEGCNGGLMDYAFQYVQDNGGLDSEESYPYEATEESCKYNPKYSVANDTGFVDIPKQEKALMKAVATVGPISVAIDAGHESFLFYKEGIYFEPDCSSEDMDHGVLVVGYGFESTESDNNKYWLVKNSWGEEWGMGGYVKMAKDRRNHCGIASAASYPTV

In general, Ki refers to the dissociation constant of the complex between target and ligand, obtained from inhibition or displacement. A high value points to weaker binding. `N=C(N)NCCC[C@H](NC(=O)[C@H](CCCN=C(N)N)NC(=O)[C@H](CS)NC(=O)Cc1ccc(-c2ccccc2)cc1)C(=O)NCCc1ccccc1`: the Ki at Procathepsin L was determined as 3.9 µM.

For the compound `N=C(N)NCCC[C@H](NC(=O)[C@H](CS)NC(=O)Cc1ccc(-c2ccccc2)cc1)C(=O)N[C@@H](Cc1ccc2ccccc2c1)C(=O)NCCc1ccccc1`, the affinity on Procathepsin L, expressed as Ki, was 0.16 µM.

Consider `N=C(N)NCCC[C@H](NC(=O)[C@H](CS)NC(=O)Cc1ccc(-c2ccccc2)cc1)C(=O)N[C@@H](Cc1ccc(-c2ccccc2)cc1)C(=O)NCCc1ccccc1`, for which, at Procathepsin L, affinity was put at a Ki of 0.27 µM.

`N=C(N)NCCC[C@H](NC(=O)[C@H](CS)NC(=O)Cc1ccc(-c2ccccc2)cc1)C(=O)N[C@@H](Cc1ccc(O)cc1)C(=O)NCCc1ccccc1`: the Ki at Cathepsin K was 2.9 µM; on Cathepsin B, 15 µM.

Consider `N=C(N)NCCC[C@@H](NC(=O)[C@H](CS)NC(=O)Cc1ccc(-c2ccccc2)cc1)C(=O)N[C@@H](Cc1ccccc1)C(=O)N[C@@H](Cc1ccccc1)C(N)=O` (stereo in doubt; 4), for which affinity at Procathepsin L was put at a Ki of 0.17 µM.

On Procathepsin L, `CSC[C@H](NC(=O)Cc1ccc(-c2ccccc2)cc1)C(=O)NCC(=O)N[C@@H](Cc1ccccc1)C(=O)N[C@@H](Cc1ccccc1)C(N)=O` ({Phenylacetyl(4-Ph)}-C(Me)GFF-NH2) registered a Ki of 0.93 µM.

As to `N=C(N)NCCC[C@H](NC(=O)[C@H](CS)NC(=O)Cc1ccc(-c2ccccc2)cc1)C(=O)N[C@@H](Cc1c[nH]c2ccccc12)C(=O)NCCc1ccccc1`, the Ki was 1 µM at Cathepsin K, 0.067 µM at Procathepsin L and 0.56 µM at Cathepsin B.

For the compound `N=C(N)NCCC[C@@H](NC(=O)[C@H](CO)NC(=O)Cc1ccc(-c2ccccc2)cc1)C(=O)N[C@@H](Cc1ccccc1)C(=O)N[C@@H](Cc1ccccc1)C(N)=O`, the affinity at Procathepsin L corresponds to a Ki of 74 µM.

With `CC[C@H](NC(=O)[C@H](CCCN=C(N)N)NC(=O)[C@H](CS)NC(=O)Cc1ccc(-c2ccccc2)cc1)C(=O)NCCc1ccccc1`, the inhibitory constant (Ki) at Procathepsin L worked out at 0.21 µM. Compared with the last compound, the Ki is about 350-fold lower.

On to `CSCC[C@H](NC(C)=O)C(=O)N[C@@H](CC(N)=O)C(=O)NCC(=O)N[C@@H](Cc1ccccc1)C(=O)N[C@@H](CCC(N)=O)C(N)=O` (Ac-MNGFQ-NH2), for which the Ki on Procathepsin L was greater than 100 µM.

Compound `N=C(N)NCCC[C@H](NC(=O)[C@H](CS)NC(=O)Cc1ccc(-c2ccccc2)cc1)C(=O)N[C@@H](CC1CCCCC1)C(=O)NCCc1ccccc1` gave a Ki on Procathepsin L of 0.16 µM.

With `NC(=O)C[C@H](NC(=O)Cc1ccc(-c2ccccc2)cc1)C(=O)N[C@H](CCCN=C(N)N)C(=O)N[C@@H](Cc1ccccc1)C(=O)NC(Cc1ccccc1)C(N)=O` (some centres not stated), affinity on Procathepsin L was put at a Ki of 38 µM.

Regarding `CSC[C@@H](NC(=O)Cc1ccc(-c2ccccc2)cc1)C(=O)N[C@@H](CCCN=C(N)N)C(=O)N[C@@H](CC(C)C)C(=O)NCCc1ccccc1`, on Procathepsin L, the Ki was found to be 0.27 µM.

Turning to `CSCC[C@H](NC(=O)[C@H](CCCN=C(N)N)NC(=O)[C@@H](CSC)NC(=O)Cc1ccc(-c2ccccc2)cc1)C(=O)NCCc1ccccc1`, at Procathepsin L, the affinity corresponds to a Ki of 0.24 µM.
